Series [1] concerns BT-549 (Homo sapiens). Description: Growth inhibitory activity was determined against BT-549 cancer cell line of Breast cancer. As to conditions: Homo sapiens, BT-549.
Series [2] has as its system PC-3. As to the kind of experiment: Growth inhibitory activity was determined against PC-3 cancer cell line of Prostate cancer. The series is classed as functional. As to conditions: Homo sapiens. The method in brief: (§1)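 NCI 60 human tumour cell line screen run at the National Cancer Institute. Cell growth and viability read with the protein stain sulforhodamine B, which binds basic amino acids of cells left attached after washing. […] MG MID is the mean GI50 calculated over all panels.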

The subject of series [3] is OVCAR-8. Description: Growth inhibitory activity was determined against OVCAR-8 cancer cell lines of Ovarian cancer. The series is classed as functional. As to conditions: Homo sapiens. The method in brief:
as §1

Series [4] has as its system NCI-H522. Description: Growth inhibitory activity was determined against NCI-H522 cancer cell line of non-small cell lung cancer. As to conditions: Homo sapiens. Format: functional. The method in brief:
as §1

The subject of series [5] is 786-0. Description: Growth inhibitory activity was determined against 786-0 cancer cell line of renal cancer. As to conditions: Homo sapiens. The series is classed as functional. The essentials: as §1
The subject of series [6] is NCI-H23. Description: Growth inhibitory activity was determined against NCI-H23 cancer cell line of non-small cell lung cancer. The series is classed as functional, Homo sapiens. The following applies: Homo sapiens, NCI-H23. The method in brief:
as §1

In series [7] the test system is COLO 205. As to the kind of experiment: Growth inhibitory activity was determined against COLO 205 cancer cell line colon cancer. The series is classed as functional, Homo sapiens. The following applies: Homo sapiens, COLO 205. The essentials: as §1
The subject of series [8] is SN12C. As to the kind of experiment: Growth inhibitory activity was determined against SN12C cancer cell line of renal cancer. Format: functional. As to conditions: Homo sapiens. The method in brief:
as §1

In series [9] the test system is SF-539. As to the kind of experiment: Growth inhibitory activity was determined against SF-539 cancer cell line of CNS cancer. The series is classed as functional. As to conditions: Homo sapiens. The essentials:
as §1

Series [10] relates to LOX IMVI. As to the kind of experiment: Growth inhibitory activity was determined against LOX IMVI cancer cell line of melanoma. The following applies: Homo sapiens, LOX IMVI. The series is classed as functional, Homo sapiens. The essentials: as §1
For series [11], the system named is T47D. Description: Growth inhibitory activity was determined against T-47D cancer cell line of Breast cancer. The following applies: Homo sapiens, T47D. Format: functional, Homo sapiens. The method in brief: as §1
Series [12] concerns UO-31. Description: Growth inhibitory activity was determined against UO-31 cancer cell line of renal cancer. Format: functional. The following applies: Homo sapiens. The essentials:
as §1

The test system of series [13] is SK-MEL-5. Description: Growth inhibitory activity was determined against SK-MEL-5 cancer cell line of melanoma. The series is classed as functional, Homo sapiens. As to conditions: Homo sapiens, SK-MEL-5. The method in brief: as §1
The subject of series [14] is SF-268. As to the kind of experiment: Growth inhibitory activity was determined against SF-268 cancer cell line of CNS cancer. Format: functional. The following applies: Homo sapiens. The essentials:
as §1

For series [15], the system named is NCI/ADR-RES. Description: Growth inhibitory activity was determined against NCI/ADR-RES cancer cell line of Breast cancer. Format: functional, Homo sapiens. As to conditions: Homo sapiens, NCI/ADR-RES. The essentials: as §1
Series [16] has as its system HT-29. As to the kind of experiment: Growth inhibitory activity was determined against HT-29 cancer cell line colon cancer. The following applies: Homo sapiens, HT-29. Format: functional, Homo sapiens. The method in brief:
as §1

The subject of series [17] is A549. Description: Growth inhibitory activity was determined against A549/ATCC cancer cell line of non-small cell lung cancer. Format: functional, Homo sapiens. The following applies: Homo sapiens, A549. The essentials: as §1
Series [18] deals with HCC 2998. As to the kind of experiment: Growth inhibitory activity was determined against HCC2998 cancer cell line colon cancer. The series is classed as functional, Homo sapiens. The following applies: Homo sapiens, HCC 2998. The method in brief:
as §1

For series [19], the system named is U-251. Description: Growth inhibitory activity was determined against U-251 cancer cell line of CNS cancer. The series is classed as functional. As to conditions: Homo sapiens. The essentials: as §1
Series [20] concerns OVCAR-3. Description: Growth inhibitory activity was determined against OVCAR-3 cancer cell lines of Ovarian cancer. Format: functional. The following applies: Homo sapiens. The method in brief: as §1
Series [21] deals with T1, M-phase inducer phosphatase 1 (Homo sapiens, UniProt P30304).
T1 sequence (P30304 whole entry): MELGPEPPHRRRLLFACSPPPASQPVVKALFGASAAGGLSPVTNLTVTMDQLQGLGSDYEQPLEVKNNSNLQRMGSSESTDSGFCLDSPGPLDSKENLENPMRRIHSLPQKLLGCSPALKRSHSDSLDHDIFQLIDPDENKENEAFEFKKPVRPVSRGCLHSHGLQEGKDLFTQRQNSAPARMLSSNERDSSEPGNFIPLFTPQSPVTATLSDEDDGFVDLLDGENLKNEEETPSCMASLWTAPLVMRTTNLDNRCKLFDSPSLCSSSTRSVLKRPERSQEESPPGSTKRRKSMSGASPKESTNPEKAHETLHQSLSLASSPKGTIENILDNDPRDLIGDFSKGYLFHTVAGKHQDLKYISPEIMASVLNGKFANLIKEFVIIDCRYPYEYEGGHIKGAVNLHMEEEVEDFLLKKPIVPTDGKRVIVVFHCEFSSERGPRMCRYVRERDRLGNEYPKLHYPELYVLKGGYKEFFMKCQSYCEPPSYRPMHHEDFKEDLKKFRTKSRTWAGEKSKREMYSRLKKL
Description: Inhibitory activity tested against cell division cycle 25A (assay using p-nitro phenyl phosphate (pNPP) as substrate).

Series [22] deals with T1, M-phase inducer phosphatase 1. As to the kind of experiment: Inhibitory activity tested against cell division cycle 25A (assay using fluorescein diphosphate (FDP) as substrate). The essentials: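 Recombinant human GST-Cdc25A fusion protein, each batch calibrated so that FDP was dephosphorylated linearly over 20 min. Fluorescein diphosphate was the substrate. Reactions ran 15 min at 25 °C in the dark and were stopped with sodium orthovanadate. IC50 came from at least two independent runs, each in triplicate.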

In series [23] the target is Receptor-type tyrosine-protein phosphatase C, CD45 (Homo sapiens) (UniProt P08575). As to the kind of experiment: Inhibitory activity tested against human CD45 (receptor-type tyrosine-protein phosphatase C).
Sequence of Receptor-type tyrosine-protein phosphatase C, CD45 (Homo sapiens) (P08575 whole entry, looked up): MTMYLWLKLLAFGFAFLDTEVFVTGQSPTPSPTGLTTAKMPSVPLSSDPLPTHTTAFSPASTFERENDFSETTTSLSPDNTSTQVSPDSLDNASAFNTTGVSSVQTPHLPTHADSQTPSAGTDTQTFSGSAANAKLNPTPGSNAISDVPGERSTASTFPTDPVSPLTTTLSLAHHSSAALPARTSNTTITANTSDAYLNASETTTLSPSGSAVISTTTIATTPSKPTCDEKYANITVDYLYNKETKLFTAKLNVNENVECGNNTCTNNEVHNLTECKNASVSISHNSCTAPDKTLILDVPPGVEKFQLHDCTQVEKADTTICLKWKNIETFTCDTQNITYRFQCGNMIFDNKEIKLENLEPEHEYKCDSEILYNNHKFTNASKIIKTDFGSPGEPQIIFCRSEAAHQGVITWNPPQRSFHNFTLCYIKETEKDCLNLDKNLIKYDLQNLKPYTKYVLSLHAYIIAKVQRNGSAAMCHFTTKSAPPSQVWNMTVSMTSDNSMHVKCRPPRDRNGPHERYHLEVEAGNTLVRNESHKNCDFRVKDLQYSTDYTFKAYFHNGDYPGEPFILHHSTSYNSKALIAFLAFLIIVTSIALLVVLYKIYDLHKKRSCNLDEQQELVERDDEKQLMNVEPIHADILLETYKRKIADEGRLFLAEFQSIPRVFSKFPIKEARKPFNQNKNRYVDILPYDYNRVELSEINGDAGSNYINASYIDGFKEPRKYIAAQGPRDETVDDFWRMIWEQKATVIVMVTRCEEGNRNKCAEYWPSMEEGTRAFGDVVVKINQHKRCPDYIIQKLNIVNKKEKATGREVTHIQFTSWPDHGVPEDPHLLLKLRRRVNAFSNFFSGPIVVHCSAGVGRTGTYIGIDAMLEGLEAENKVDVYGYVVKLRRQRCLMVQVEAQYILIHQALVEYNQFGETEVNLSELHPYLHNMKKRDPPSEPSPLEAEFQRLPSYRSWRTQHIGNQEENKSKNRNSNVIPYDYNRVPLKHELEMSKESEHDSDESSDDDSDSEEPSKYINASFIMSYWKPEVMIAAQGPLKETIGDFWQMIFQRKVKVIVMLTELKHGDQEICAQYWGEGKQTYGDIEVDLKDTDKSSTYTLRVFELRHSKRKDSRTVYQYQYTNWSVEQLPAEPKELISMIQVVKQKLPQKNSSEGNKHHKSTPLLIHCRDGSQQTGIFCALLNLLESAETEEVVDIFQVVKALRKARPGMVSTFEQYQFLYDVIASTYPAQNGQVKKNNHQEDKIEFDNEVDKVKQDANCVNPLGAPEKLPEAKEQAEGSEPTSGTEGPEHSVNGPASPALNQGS
Substrate in series [24]: C=C(CCCCC#N)[C@H]1CC[C@]2(C)[C@@H]([C@H](C)CCCC(C)C)CC[C@H]2[C@@H]1CC(=O)O
The following applies: 1.25 uM.

Substrate in series [25]: C=C(CCCCC#N)[C@H]1CC[C@]2(C)[C@@H]([C@H](C)CCCC(C)C)CC[C@H]2[C@@H]1CC(=O)O
The following applies: 5 uM.

Substrate in series [26]: C=C(CCCCC#N)[C@H]1CC[C@]2(C)[C@@H]([C@H](C)CCCC(C)C)CC[C@H]2[C@@H]1CC(=O)O
The following applies: 0.625 uM.

Substrate in series [27]: C=C(CCCCC#N)[C@H]1CC[C@]2(C)[C@@H]([C@H](C)CCCC(C)C)CC[C@H]2[C@@H]1CC(=O)O
Substrate in series [28]: C=C(CCCCC#N)[C@H]1CC[C@]2(C)[C@@H]([C@H](C)CCCC(C)C)CC[C@H]2[C@@H]1CC(=O)O
This is another data set of the same source.

Substrate in series [29]: C=C(CCCCC#N)[C@H]1CC[C@]2(C)[C@@H]([C@H](C)CCCC(C)C)CC[C@H]2[C@@H]1CC(=O)O
The source holds these as a separate data set.

Substrate in series [30]: C=C(CCCCC#N)[C@H]1CC[C@]2(C)[C@@H]([C@H](C)CCCC(C)C)CC[C@H]2[C@@H]1CC(=O)O
The following applies: 2.5 uM.

Substrate in series [31]: C=C(CCCCC#N)[C@H]1CC[C@]2(C)[C@@H]([C@H](C)CCCC(C)C)CC[C@H]2[C@@H]1CC(=O)O
This is another data set of the same source.

Consider 3 molecules from ChEMBL document CHEMBL1134845, “Syntheses and biological activities of a novel group of steroidal derived inhibitors for human Cdc25A protein phosphatase” (J Med Chem, 2001).

Consider `CC(C)CCCC(C)[C@H]1CC[C@H]2[C@H](CC(=O)O)[C@@H]([C@@]3(C)CC[C@@H](CC#N)O3)CC[C@]12C` (stereo not given in full), for which the GI50 in series [1] came out at 5.05 µM; in series [2], 7.77 µM; in series [3], 4.76 µM; in series [4] it was 0.94 µM; in series [5], 9.23 µM; in series [6] it was 5.75 µM. The GI50 came out at 5.26 µM in series [7]; 5.4 µM in [8]; 19.5 µM in [9]; 6.23 µM in series [10]; 8.41 µM in [11]; 15.3 µM in series [12]. For the same molecule, the GI50 in series [13] came to 10.8 µM; in series [14], 2.86 µM; in series [15] it was 5.44 µM; in series [16] it was 5.52 µM; in series [17], 8.25 µM; in series [18], 5.1 µM. Besides, the GI50 was 6.01 µM in [19] and 5.66 µM in series [20].

For `CC(C)CCC[C@@H](C)[C@H]1CC[C@H]2[C@@H]3CC(=O)O[C@](C)(CCCCC(=O)O)[C@H]3CC[C@]12C`, the concentration for 50% growth inhibition (GI50) in [1] was 4.19 µM; in [2] it was 7.21 µM; in series [3], 5.13 µM; in [4], > 25 µM; in series [5] it was 8.44 µM; in series [6], 4.92 µM. The GI50 was determined as 6.13 µM in series [7]; 8.3 µM in series [8]; 14.6 µM in [9]; 7.3 µM in series [11]; 11 µM in [12]; 9.69 µM in series [13]. For the same molecule, the GI50 was > 25 µM in series [14]; 5.55 µM in series [15]; 7.76 µM in series [16]; 8.3 µM in series [17]; 4.43 µM in [18]; 6.28 µM in series [19]. The molecule also yielded a GI50 in series [20] of 5.78 µM. Also, the results for the IC50 in series [21], in [22] and in series [23] were 11.6 µM, 5.1 µM and > 100 µM, respectively.

B1: M-phase inducer phosphatase 1 (Homo sapiens), P30304 (protein)
chain: MELGPEPPHRRRLLFACSPPPASQPVVKALFGASAAGGLSPVTNLTVTMDQLQGLGSDYEQPLEVKNNSNLQRMGSSESTDSGFCLDSPGPLDSKENLENPMRRIHSLPQKLLGCSPALKRSHSDSLDHDIFQLIDPDENKENEAFEFKKPVRPVSRGCLHSHGLQEGKDLFTQRQNSAPARMLSSNERDSSEPGNFIPLFTPQSPVTATLSDEDDGFVDLLDGENLKNEEETPSCMASLWTAPLVMRTTNLDNRCKLFDSPSLCSSSTRSVLKRPERSQEESPPGSTKRRKSMSGASPKESTNPEKAHETLHQSLSLASSPKGTIENILDNDPRDLIGDFSKGYLFHTVAGKHQDLKYISPEIMASVLNGKFANLIKEFVIIDCRYPYEYEGGHIKGAVNLHMEEEVEDFLLKKPIVPTDGKRVIVVFHCEFSSERGPRMCRYVRERDRLGNEYPKLHYPELYVLKGGYKEFFMKCQSYCEPPSYRPMHHEDFKEDLKKFRTKSRTWAGEKSKREMYSRLKKL
Turning to B1, the Vmax in series [24] came to 4260; in [25] it was 632; in series [26] it was 4610; in [30] it was 3070. For the same molecule, the Km turned out to be 33.6 µM in series [27], 32.3 µM in [28], 37.4 µM in [29] and 23.1 µM in series [31].
